From ChEMBL document CHEMBL1932977, “Synthesis of pyrazolo[3,4-b]pyridines under microwave irradiation in multi-component reactions and their antitumor and antimicrobial activities - Part 1” (Eur J Med Chem, 2012)
≈ marks a conversion by molar mass, not a printed value. Calls of active or inactive are those of the source. The calls are words filed in the database; no cut-off is given here.

Columns and labels:
Serratia = assay: Antibacterial activity against Serratia at 10 mg/ml after 24 hrs by cut-plug method; format: functional
How it was run: (§1)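 Cut-plug agar diffusion. Bacteria grown on nutrient agar and fungi on Sabouraud agar slopes, strains from a university culture collection. Plates seeded with 1 ml of diluted inoculum (10⁷ CFU/ml) spread after solidification. Wells cut and filled with compound in DMSO at 10 mg/ml. Plates incubated at 30 °C for 24 h, then inhibition-zone diameters (mm) measured.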

Escherichia coli = assay: Antibacterial activity against Escherichia coli at 10 mg/ml after 24 hrs by cut-plug method; format: functional; how it was run: as §1
Penicillium expansum = assay: Antifungal activity against Penicillium expansum at 10 mg/ml after 24 hrs by cut-plug method; format: functional; how it was run: as §1
Enterobacter cloacae = assay: Antibacterial activity against Enterobacter cloacae at 10 mg/ml after 24 hrs by cut-plug method; format: functional; how it was run: as §1
Fusarium oxysporum = assay: Antifungal activity against Fusarium oxysporum at 10 mg/ml after 24 hrs by cut-plug method; format: functional; how it was run: as §1
HepG2 = assay: Cytotoxicity against human HepG2 by sulforhodamie B colorimetric assay; format: functional, cell-based
How it was run: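 HEPG2 human liver cancer cells, compound-treated against untreated control. Read by SRB: TCA-fixed cultures stained 30 min with 0.4% w/v SRB in 1% acetic acid, bound dye extracted with 10 mM Tris, optical density read on a plate reader. Surviving fraction as percent growth. IC50 estimated by probit regression.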

Bacillus = assay: Antibacterial activity against Bacillus at 10 mg/ml after 24 hrs by cut-plug method; format: functional; how it was run: as §1
[1] = Homo sapiens, HepG2, read-out: IC50

`COc1ccc(-c2c(C#N)c(-c3cccnc3)nc3c2c(-c2cccnc2)nn3-c2ccccc2)cc1` was tested, and the “diameter of the inhibition zone (DIZ)” value (Serratia) was “inactive”, the “diameter of the inhibition zone (DIZ)” value (Escherichia coli) was “inactive” and the “diameter of the inhibition zone (DIZ)” value (Penicillium expansum) was “inactive”. For the same compound, the “diameter of the inhibition zone (DIZ)” value (Enterobacter cloacae) was “inactive”, the “diameter of the inhibition zone (DIZ)” value (Fusarium oxysporum) was “inactive” and the IC50 (HepG2; [1]) was 3.73 µg/mL (≈ 7.76 µM).

For `O=C(O)c1cc(-c2ccc(O)cc2)c2c(-c3cccnc3)nn(-c3ccccc3)c2n1`, the “diameter of the inhibition zone (DIZ)” value (Bacillus) was “inactive”, the “diameter of the inhibition zone (DIZ)” value (Escherichia coli) was “inactive” and the “diameter of the inhibition zone (DIZ)” value (Penicillium expansum) was “inactive”. For the same compound, the “diameter of the inhibition zone (DIZ)” value (Enterobacter cloacae) was “inactive”.

With `COc1ccc(-c2c(C#N)c(-c3ccc(Cl)cc3)nc3c2c(-c2cccnc2)nn3-c2ccccc2)cc1` the “diameter of the inhibition zone (DIZ)” value (Serratia) was “inactive”, the “diameter of the inhibition zone (DIZ)” value (Bacillus) was “inactive” and the “diameter of the inhibition zone (DIZ)” value (Escherichia coli) was “inactive”. The “diameter of the inhibition zone (DIZ)” value (Penicillium expansum) was “inactive”, the “diameter of the inhibition zone (DIZ)” value (Enterobacter cloacae) was “inactive” and the “diameter of the inhibition zone (DIZ)” value (Fusarium oxysporum) was “inactive”. The IC50 (HepG2; [1]) was 4 µg/mL (≈ 7.78 µM).

With `CN(C)c1ccc(-c2cc(C(=O)O)nc3c2c(-c2cccnc2)nn3-c2ccccc2)cc1` the “diameter of the inhibition zone (DIZ)” value (Bacillus) was “inactive”, the “diameter of the inhibition zone (DIZ)” value (Escherichia coli) was “inactive” and the “diameter of the inhibition zone (DIZ)” value (Penicillium expansum) was “inactive”.

`COc1ccc(-c2cc(C(=O)O)nc3c2c(-c2cccnc2)nn3-c2ccccc2)cc1` was tested, and the “diameter of the inhibition zone (DIZ)” value (Penicillium expansum) was “inactive”.

In the case of `O=C(O)c1cc(-c2ccc(Br)cc2)c2c(-c3cccnc3)nn(-c3ccccc3)c2n1`, the “diameter of the inhibition zone (DIZ)” value (Bacillus) is reported as “inactive”, the “diameter of the inhibition zone (DIZ)” value (Escherichia coli) is reported as “inactive” and the “diameter of the inhibition zone (DIZ)” value (Penicillium expansum) is reported as “inactive”. The “diameter of the inhibition zone (DIZ)” value (Enterobacter cloacae) was “inactive” and the “diameter of the inhibition zone (DIZ)” value (Fusarium oxysporum) was “inactive”.

With `COc1ccc(-c2c(C#N)c(-c3ccc(F)cc3)nc3c2c(-c2cccnc2)nn3-c2ccccc2)cc1` the “diameter of the inhibition zone (DIZ)” value (Bacillus) was “inactive”, the “diameter of the inhibition zone (DIZ)” value (Escherichia coli) was “inactive” and the “diameter of the inhibition zone (DIZ)” value (Penicillium expansum) was “inactive”. The “diameter of the inhibition zone (DIZ)” value (Enterobacter cloacae) was “inactive”, the “diameter of the inhibition zone (DIZ)” value (Fusarium oxysporum) was “inactive” and the IC50 (HepG2; [1]) was 3.43 µg/mL (≈ 6.89 µM).

In the case of `CCN(CC)c1ccc(-c2cc(C(=O)O)nc3c2c(-c2cccnc2)nn3-c2ccccc2)cc1`, the “diameter of the inhibition zone (DIZ)” value (Serratia) is reported as “inactive”, the “diameter of the inhibition zone (DIZ)” value (Bacillus) is reported as “inactive” and the “diameter of the inhibition zone (DIZ)” value (Escherichia coli) is reported as “inactive”. For the same compound, the “diameter of the inhibition zone (DIZ)” value (Penicillium expansum) was “inactive” and the “diameter of the inhibition zone (DIZ)” value (Enterobacter cloacae) was “inactive”.

Work on `COc1cccc2c1C(=O)c1c(O)c3c(c(O)c1C2=O)C[C@@](O)(C(=O)CO)C[C@@H]3O[C@H]1C[C@H](N)[C@H](O)[C@H](C)O1` [DOXORUBICIN] yielded an IC50 (HepG2; [1]) of 3.73 µg/mL (≈ 6.86 µM).

In the case of `COc1ccc(-c2c(C#N)c(-c3ccc(C)cc3)nc3c2c(-c2cccnc2)nn3-c2ccccc2)cc1`, the “diameter of the inhibition zone (DIZ)” value (Bacillus) is reported as “inactive”, the “diameter of the inhibition zone (DIZ)” value (Penicillium expansum) is reported as “inactive” and the “diameter of the inhibition zone (DIZ)” value (Enterobacter cloacae) is reported as “inactive”. The “diameter of the inhibition zone (DIZ)” value (Fusarium oxysporum) was “inactive” and the IC50 (HepG2; [1]) was 4.34 µg/mL (≈ 8.79 µM).

With `O=C(O)c1cc(-c2ccccc2)c2c(-c3cccnc3)nn(-c3ccccc3)c2n1` the “diameter of the inhibition zone (DIZ)” value (Bacillus) was “inactive”, the “diameter of the inhibition zone (DIZ)” value (Escherichia coli) was “inactive” and the “diameter of the inhibition zone (DIZ)” value (Penicillium expansum) was “inactive”. For the same compound, the “diameter of the inhibition zone (DIZ)” value (Enterobacter cloacae) was “inactive” and the “diameter of the inhibition zone (DIZ)” value (Fusarium oxysporum) was “inactive”.

With `COc1ccc(-c2c(C#N)c(-c3ccccc3)nc3c2c(-c2cccnc2)nn3-c2ccccc2)cc1` the “diameter of the inhibition zone (DIZ)” value (Serratia) was “inactive”, the “diameter of the inhibition zone (DIZ)” value (Bacillus) was “inactive” and the “diameter of the inhibition zone (DIZ)” value (Escherichia coli) was “inactive”. For the same compound, the “diameter of the inhibition zone (DIZ)” value (Penicillium expansum) was “inactive”, the “diameter of the inhibition zone (DIZ)” value (Enterobacter cloacae) was “inactive” and the “diameter of the inhibition zone (DIZ)” value (Fusarium oxysporum) was “inactive”. The IC50 (HepG2; hepg2) was “Not Active”.

`COc1ccc(-c2c(C#N)c(-c3ccc([N+](=O)[O-])cc3)nc3c2c(-c2cccnc2)nn3-c2ccccc2)cc1` was tested, and the “diameter of the inhibition zone (DIZ)” value (Serratia) was “inactive”, the “diameter of the inhibition zone (DIZ)” value (Bacillus) was “inactive” and the “diameter of the inhibition zone (DIZ)” value (Enterobacter cloacae) was “inactive”. The “diameter of the inhibition zone (DIZ)” value (Fusarium oxysporum) was “inactive” and the IC50 (HepG2; [1]) was 13.5 µg/mL (≈ 25.7 µM).
